The results in this text go back to ChEMBL document CHEMBL1121831 (1981).

Experiment [1] addresses Dihydrofolate reductase (Lactobacillus casei) (UniProt P00381). Put plainly: Compound is evaluated for binding to Lactobacillus casei dihydrofolate reductase using kinetic assay. To be noted: Lacticaseibacillus casei.
Experiment [2] relates to L1210. As to the kind of experiment: Compound is tested for the inhibition of growth of murine leukemia cells (L1210). Type of experiment: functional. As to conditions: Mus musculus, read-out: ID50 (the source's name). In outline:
(§1)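 CEM human lymphoblastic and L1210 murine leukemia cells were grown in culture with drug for 48 h, at concentrations up to 10 μM. The read-out was growth inhibition, given as ID50 or, where ID50 was not reached, as percent inhibition at 10 μM. Values are averages of triplicate experiments.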

For experiment [3], the target named is T1, Dihydrofolate reductase (Mus musculus) (UniProt P00375).
T1 sequence (whole entry): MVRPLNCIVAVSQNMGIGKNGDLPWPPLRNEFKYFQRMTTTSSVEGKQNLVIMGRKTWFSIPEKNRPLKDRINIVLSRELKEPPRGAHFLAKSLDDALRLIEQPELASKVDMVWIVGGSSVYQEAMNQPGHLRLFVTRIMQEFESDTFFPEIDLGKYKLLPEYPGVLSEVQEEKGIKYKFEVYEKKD
As to the kind of experiment: Compound is evaluated for binding to L1210 mouse leukemia cells dihydrofolate reductase using ligand-binding assay.

Experiment [4] concerns CCRF-CEM. Put plainly: Compound was tested for the inhibition of growth of human lymphoblastic leukemia cells (CEM). As to conditions: read-out: ID50 (the source's name). Type of experiment: functional. In outline: as §1
The test system of experiment [5] is L1210. As to the kind of experiment: Compound was tested for the inhibition of growth of murine leukemia cells (L1210). Type of experiment: functional. As to conditions: Mus musculus, read-out: ID50 (the source's name). Put shortly:
as §1

Experiment [6] has as its target Dihydrofolate reductase (Lactobacillus casei) (UniProt P00381). As to the kind of experiment: Affinity for partially purified bacterial (Lactobacillus casei) dihydrofolate reductase. To be noted: Lacticaseibacillus casei.
Experiment [7] concerns the target T1, Dihydrofolate reductase (Mus musculus). As to the kind of experiment: Affinity for mammalian (L1210 mouse leukemia) dihydrofolate reductase. Put shortly: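 Partially purified DHFR from L1210 cells, diluted 8-fold in 0.1 M KH2PO4 (pH 6.2) with 0.1% BSA and 1 mM NADPH, then held on ice 5 min. Competition with [3H]MTX over serial 5-fold dilutions starting from a 6 μM solution, 5 min at 0 °C. Unbound ligand removed with Norite charcoal and the supernatant counted; ID50 (50% drop in bound label) read from a logit-log plot.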

Experiment [8] deals with CCRF-CEM (Homo sapiens). Put plainly: Percent inhibition of human lymphoblastic leukemia cell growth (48h) at 10 uM.
In experiment [9] the test system is CCRF-CEM. As to the kind of experiment: Compound is tested for the inhibition of growth of human lymphoblastic leukemia cells (CEM). Type of experiment: functional. As to conditions: read-out: ID50 (the source's name). In outline:
as §1

For experiment [10], the system named is L1210. As to the kind of experiment: Compound is evaluated for activity against L1210 leukemia in mice, at dose 15 mg/kg in experiment 1. Type of experiment: functional, Mus musculus. Put shortly:
(§2)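 B6D2F1 mice were inoculated ip with 10^5 L1210 cells on day 0. Test agents were given ip on days 1, 4 and 7 in 10% Tween 80 or a 1:1:8 emulphor-ethanol-water suspension; MTX was given ip as the disodium salt in water. Groups were mostly five mice. Read-out was median survival of treated vs control mice (days) and % increase in life span.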

The subject of experiment [11] is L1210. As to the kind of experiment: Compound is evaluated for activity against L1210 leukemia in mice, at dose 20 mg/kg in experiment 2. Type of experiment: functional, Mus musculus. Put shortly: as §2
In experiment [12] the test system is L1210. Put plainly: Compound is evaluated for activity against L1210 leukemia in mice, at dose 40 mg/kg in experiment 2. Type of experiment: functional, Mus musculus. Put shortly: as §2
Experiment [13] relates to L1210. Put plainly: Compound was evaluated for activity against L1210 leukemia in mice, at dose 7.5 mg/kg in experiment 1. Type of experiment: functional, Mus musculus. Put shortly:
as §2

Experiment [14] concerns L1210. As to the kind of experiment: Compound is evaluated for percent increase in life span against L1210 leukemia in mice, at dose 20 mg/kg in experiment 2. Type of experiment: functional. As to conditions: Mus musculus. In outline:
(§3)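 B6D2F1 mice were inoculated ip with 10⁵ L1210 cells on day 0. Drug was given ip on days 1, 4 and 7 (q3d) as a suspension in 10% Tween 80 or 1:1:8 emulphor–ethanol–water, or as the disodium salt in water. The read-out was median survival of treated versus control mice (T/C, days), expressed as % increase in life span.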

In experiment [15] the test system is L1210. As to the kind of experiment: Compound is evaluated for percent increase in life span against L1210 leukemia in mice, at dose 40 mg/kg in experiment 2. Type of experiment: functional. To be noted: Mus musculus. In outline: as §3
Experiment [16] deals with L1210. Put plainly: Compound is evaluated for percent increase in life span against L1210 leukemia in mice, at dose 7.5 mg/kg in experiment 1. Type of experiment: functional. As to conditions: Mus musculus. In outline: as §3
Experiment [17] relates to L1210. Put plainly: Compound is evaluated for percent increase in life span against L1210 leukemia in mice, at dose 15 mg/kg in experiment 1. As to conditions: Mus musculus. Type of experiment: functional. Put shortly:
as §3

Experiment [18] has as its system Mus musculus. Put plainly: Compound is evaluated for activity against L1210 leukemia in mice, at dose 40 mg/kg expressed as T/C in experiment 2=12/9. Type of experiment: functional. In outline:
as §2

Experiment [19] deals with Mus musculus. Put plainly: Compound was evaluated for activity against L1210 leukemia in mice, at dose 7.5 mg/kg expressed as T/C in experiment 1=14/10. Type of experiment: functional. In outline:
as §2

Experiment [20] concerns Mus musculus. Put plainly: Compound is evaluated for activity against L1210 leukemia in mice, at dose 15 mg/kg expressed as T/C in experiment 1=14/10. Type of experiment: functional. In outline: as §2
For experiment [21], the system named is Mus musculus. Put plainly: Compound is evaluated for activity against L1210 leukemia in mice, at dose 20 mg/kg expressed as T/C in experiment 2=16/9. Type of experiment: functional. In outline: as §2
Experiment [22] deals with RBL-1. As to the kind of experiment: Compound was tested for the inhibition of growth of rat basophilic leukemia (RBL) cells. Type of experiment: functional. As to conditions: read-out: ID50 (the source's name).
The subject of experiment [23] is L1210. As to the kind of experiment: Compound is evaluated for activity against L1210 leukemia in mice, at dose 160 mg/kg. Type of experiment: functional, Mus musculus. In outline:
as §2

Experiment [24] relates to L1210. Put plainly: Compound is evaluated for activity against L1210 leukemia in mice, at dose 80 mg/kg. Type of experiment: functional, Mus musculus. In outline: as §2
For experiment [25], the system named is L1210. As to the kind of experiment: Compound is evaluated for percent increase in life span against L1210 leukemia in mice, at dose 80 mg/kg. Type of experiment: functional. As to conditions: Mus musculus. Put shortly:
as §3

Experiment [26] relates to L1210. Put plainly: Compound is evaluated for percent increase in life span against L1210 leukemia in mice, at dose 160 mg/kg. Type of experiment: functional. As to conditions: Mus musculus. Put shortly: as §3
The test system of experiment [27] is Mus musculus. As to the kind of experiment: Compound is evaluated for activity against L1210 leukemia in mice, at dose 80 mg/kg expressed as T/C=11/9. Type of experiment: functional. In outline: as §2
In experiment [28] the test system is Mus musculus. As to the kind of experiment: Compound is evaluated for activity against L1210 leukemia in mice, at dose 160 mg/kg expressed as T/C=15/9. Type of experiment: functional. In outline:
as §2

Sequence of Dihydrofolate reductase (Lactobacillus casei) (P00381 whole entry): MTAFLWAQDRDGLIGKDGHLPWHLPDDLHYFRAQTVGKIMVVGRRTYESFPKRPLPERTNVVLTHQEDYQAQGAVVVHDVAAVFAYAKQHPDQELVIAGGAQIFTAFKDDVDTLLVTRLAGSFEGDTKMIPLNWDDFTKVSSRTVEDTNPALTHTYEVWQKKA

Turning to `CN(Cc1cnc2nc(N)nc(N)c2n1)c1ccc(C(=O)NC(CCC(=O)N2CCCCC2)C(=O)N2CCCCC2)cc1` (stereo not given), the figures for the ID50 in experiment [1] and in experiment [3] were 250 nM and 12 nM, respectively. Further, the IC50 in experiment [2] was greater than 10000 nM.

`CN(Cc1cnc2nc(N)nc(N)c2n1)c1ccc(C(=O)NC(CCC(=O)N(Cc2ccccc2)Cc2ccccc2)C(=O)N(Cc2ccccc2)Cc2ccccc2)cc1` (stereo not given): the IC50 in experiment [4] worked out at 7600 nM; in [5] it was 690 nM. Further, the ID50 in experiment [1] was 860 nM; in [3] it was 530 nM.

With `CC(NC(=O)CCC(NC(=O)c1ccc(N(C)Cc2cnc3nc(N)nc(N)c3n2)cc1)C(=O)NC(C)c1ccccc1)c1ccccc1` (stereo not given), the IC50 in [4] and in experiment [5] was greater than 10000 nM each time. Further, the values for the ID50 in experiment [6] and in [7] were 310 nM and 11 nM, respectively. Further, at 10 µM the inhibition in experiment [8] was 25%.

For the compound `CN(Cc1cnc2nc(N)nc(N)c2n1)c1ccc(C(=O)NC(CCC(=O)NN)C(=O)NN)cc1` (stereo not given), the IC50 in experiment [9] came to 7500 nM; in experiment [2], 950 nM; in experiment [22] it was 960 nM. In addition, the ID50 is 360 nM in [1] and 20 nM in [3]. Also, the MTX equivalent in experiment [10] was 14.2 mg/kg; in experiment [11] it was 18.8 mg/kg; in experiment [12] it was 37.6 mg/kg; in experiment [13], 7.1 mg/kg. Also, the ILS (in general, the gain in survival time of treated over control animals, in per cent) at 20 mg/kg in experiment [14] stood at 77%. In [15], this compound gave an ILS at 40 mg/kg of 33%. In addition, the ILS at 7.5 mg/kg in [16] is 40%. In addition, in [17], the increase in lifespan (ILS) at 15 mg/kg came to 40%. Moreover, the “Median T/C” value in experiment [18] turned out to be 12 days; in experiment [19], 14 days; in [20], 14 days; in experiment [21] it was 16 days.

Take `COc1ccc(CNC(=O)CCC(NC(=O)c2ccc(N(C)Cc3cnc4nc(N)nc(N)c4n3)cc2)C(=O)NCc2ccc(OC)cc2)cc1` (stereo not given): the IC50 in [9] was greater than 10000 nM; in [2], 8200 nM. Further, the ID50 in experiment [1] came to 400 nM; in experiment [3], 130 nM. Also, the MTX equivalent stood at 128 mg/kg in experiment [23] and 64 mg/kg in [24]. This compound showed an ILS at 80 mg/kg in experiment [25] of 22%. This compound also had an ILS at 160 mg/kg in experiment [26] of 66%. In addition, the “Median T/C” value in experiment [27] was found to be 11 days; in experiment [28], 15 days. Further, in experiment [8], the inhibition (in general, the share of the control response that was lost under treatment) at 10 µM is 44%.
